Compounds with a hit are over-represented: about 1.9% of the library has one in this group of screens.
Efflux pump inh – inhibitors of Candida antifungal efflux pumps expressed in yeast; inhibition, % at 10 µM; S. cerevisiae Candida pump triplex, Nile Red efflux; 0.44% of 330,000 active; AID 485275;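 active = plate passing quality check with inhibition over a set limit, or well fluorescence over plate mean plus 4 SD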;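 note: Nile Red retained in pooled yeast measured as flow cytometry median fluorescence; higher means more Nile Red kept so more efflux inhibition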
Rtt109 HAT inh – inhibitors of Candida albicans Rtt109/Vps75 histone acetyltransferase. purified Rtt109/Vps75, ThioGlo CoA-SH fluorescence, 4 h. inhibition, % at 34.9 µM. 0.16% of 330,000 active;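 active = inhibition of at least 50% in every replicate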
FGF22 binding – binders of recombinant human FGF22 by thermal shift | Q9HCT0 | SYPRO orange fluorescence; percent of sucrose octasulfate shift, DMSO zero | activity (Tm shift, normalised), % at 9.99 µM | 1.5% of 340,000 active;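 active = mean Tm shift, scaled 0 neutral to 100 positive control, at about 1.3% or above, every replicate too, limit read from the data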
Target sequence (Q9HCT0 whole entry, looked up): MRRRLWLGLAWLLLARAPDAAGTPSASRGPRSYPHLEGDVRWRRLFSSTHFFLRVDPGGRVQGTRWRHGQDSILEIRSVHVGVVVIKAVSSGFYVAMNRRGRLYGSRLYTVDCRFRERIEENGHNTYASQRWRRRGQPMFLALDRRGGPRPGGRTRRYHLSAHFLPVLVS
ASAP1 GAP inh – ASAP1 ArfGAP inhibition | Q9ULH1 | ASAP1-stimulated ARF1 GTP hydrolysis, GDP FP detection | inhibition, % at 16.5 µM | 0.19% of 360,000 active; in the data active = inhibition above about 25%
Target sequence (Q9ULH1 325-724 limits assumed): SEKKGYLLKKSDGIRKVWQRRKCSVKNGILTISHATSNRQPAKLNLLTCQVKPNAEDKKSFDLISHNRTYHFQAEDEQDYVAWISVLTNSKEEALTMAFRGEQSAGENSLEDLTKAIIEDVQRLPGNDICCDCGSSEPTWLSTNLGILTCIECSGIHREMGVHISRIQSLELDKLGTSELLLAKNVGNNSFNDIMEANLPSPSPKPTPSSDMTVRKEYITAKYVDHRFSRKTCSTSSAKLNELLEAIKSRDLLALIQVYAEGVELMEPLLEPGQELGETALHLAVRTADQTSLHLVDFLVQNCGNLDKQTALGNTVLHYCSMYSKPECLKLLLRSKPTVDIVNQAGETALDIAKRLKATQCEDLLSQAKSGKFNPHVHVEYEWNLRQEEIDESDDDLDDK
ARFGAP1 inhibitor – rat ARFGAP1 inhibition. Q62848. Arfgap1-stimulated ARF1 GTP hydrolysis, GDP FP detection. inhibition, % at 16.5 µM. 0.26% of 360,000 active. AID 651572;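 active = inhibition above a per-plate limit, mean inhibition of low control wells plus 3 SD, cut at about 25% in these data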
Target sequence (Q62848 1-136 limits assumed): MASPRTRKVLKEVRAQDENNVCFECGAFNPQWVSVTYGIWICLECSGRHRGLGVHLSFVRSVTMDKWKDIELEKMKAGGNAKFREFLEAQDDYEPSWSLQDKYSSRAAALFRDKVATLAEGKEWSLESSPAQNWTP
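material = rat Arfgap1 catalytic domain, aa 1-136 | also added = human ARF1(Δ1-17)-GTP substrate | compound dosing = one concentration, 16.5 µM, DMSO 1.26% | times = GTP hydrolysis reaction 2 h at 25 °C | measured by = FP, GDP Alexa 633 tracer displaced from anti-GDP antibody, 620/688 nm | evaluation = percent inhibition of Arfgap1-stimulated GTP hydrolysis | replication = single well per compound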
Of the large screens only hits and unclear results are named; the others gave an inactive call.

Nc1ccc(Nc2ccncc2[N+](=O)[O-])cc1	Rtt109 HAT inh 50 (no result: FGF22 binding)
CCN(C(=O)COC(=O)c1n[nH]c2ccccc12)c1ccccc1	none
O=C(Nc1ccc(NC(=O)C2CC2)nc1)c1cccs1	none (no result: FGF22 binding)
O=C(CC(=O)Nc1ccccc1C(F)(F)F)Nc1ccccc1C(F)(F)F	none
COc1ccc(/C=C/C(=O)Nc2cc(S(=O)(=O)N3CCOCC3)ccc2N2CCCC2)cc1OC	FGF22 binding 43
CC1(C)CC(=O)C=C(c2cccc3c2oc2ccccc23)C1	none
CCOC(=O)C1(CCOc2ccccc2)CCN(Cc2ccc(-n3cccn3)cc2)CC1	FGF22 binding 44 (no result: Rtt109 HAT inh)
COC(=O)C1=C(C)N(C)C(=S)NC1c1ccc(Cl)cc1 (configuration not stated)	FGF22 binding 44.2
Cc1cccc(NC(=O)C(=O)NCCCN2CCOCC2)c1	FGF22 binding 42.9
O=C(c1ccc2c(c1)OCO2)N1CCC2(CC1)Oc1ccc(Cl)cc1C(=O)C21CC(c2cccnc2)=NO1 (configuration not stated)	none
COc1ccc(NC(=O)c2c(F)cccc2Cl)cc1S(=O)(=O)N1CCOCC1	FGF22 binding 43
O=[N+]([O-])c1ccc(C[n+]2cccc3c4ccccc4ccc32)cc1	FGF22 binding 43.2
O=C(NCc1ccc2c(c1)OCO2)c1cccc(S(=O)(=O)N2CCCC2)c1	none
O=C(N/N=C/c1cccc(Oc2ccccc2)c1)c1cccc(Br)c1	none
O=C1NC[C@@H](CCCCN2C[C@H](Cc3ccc(O)cc3)N(Cc3ccccc3)C(=O)C2=O)N(CC2CCCCC2)C1=O	none (no result: Efflux pump inh, Rtt109 HAT inh)
COc1ccccc1CCC(=O)OCC(=O)Nc1cccc(S(=O)(=O)N2CCOCC2)c1	none
O=C(Nc1ccc(F)cc1F)N1CCCC(c2nc(-c3ccc(F)cc3)no2)C1 (configuration not stated)	Rtt109 HAT inh 64
COc1ccc(C(=O)Nc2cc(C)on2)cc1OC	none
O=C(NCC1CCCCC1)c1ccc(Cl)c(S(=O)(=O)N2CCOCC2)c1	none
CCc1c(-c2ccc(OC)cc2)ncn1CCc1ccccc1OC	none (no result: Efflux pump inh, Rtt109 HAT inh)
Cc1[nH]c2ccccc2c1C(=O)NS(=O)(=O)Nc1ccccc1	FGF22 binding 43.4
Nc1ncc(C(=O)O)c(-c2ccccc2)n1	none (no result: Efflux pump inh)
CCOc1ccc(NC(=O)C(CC)n2nc(C)c3c(C)n(-c4ccccc4)nc3c2=O)cc1 (configuration not stated)	none
COc1ccc(Br)cc1/C=N/NC(=O)c1cc(OC)c(OC)c(OC)c1	none (no result: FGF22 binding)
O=C(Nc1ccc2oc(-c3ccncc3)nc2c1)c1ccc([N+](=O)[O-])o1	none
C=CCNC(=O)c1ccccc1NC(=O)COc1ccccc1	none
CCOC(=O)C1(CC2CC2)CCN(Cc2cn[nH]c2-c2ccccc2)CC1	none
CC(=O)CC1c2cc(F)ccc2C=C(c2ccsc2)N1c1ccc(C#Cc2cncn2C)cc1 (configuration not stated)	FGF22 binding 1.8 (no result: Efflux pump inh, Rtt109 HAT inh)
NC(=S)C(c1ccccc1)c1ncc(C(F)(F)F)cc1Cl (configuration not stated)	none
O=C(c1ccc(F)cc1F)N1CCCC(c2nc(-c3ccc(F)cc3)no2)C1 (configuration not stated)	none
CCOC(=O)c1[nH]c(C)c(C(=O)Nc2ccc(F)cc2)c1C	none
CN(C(=O)CSc1nc2ccccc2s1)c1c(N)n(Cc2ccccc2)c(=O)[nH]c1=O	FGF22 binding 43
COCC(=O)Nc1ccc2c(c1)OC[C@@H](C)N(C(=O)c1ccccc1F)C[C@H](C)[C@@H](OC)CN(C)C2=O	none (no result: Efflux pump inh, Rtt109 HAT inh, ASAP1 GAP inh, ARFGAP1 inhibitor)
C[C@@H]1CN([C@H](C)CO)C(=O)CCCn2cc(nn2)CO[C@H]1CN(C)CC1CCCCC1	none (no result: Efflux pump inh, Rtt109 HAT inh, ASAP1 GAP inh, ARFGAP1 inhibitor)
Cc1c(/C=N\NC(=O)c2c[nH]c3ccccc23)cnn1C	FGF22 binding 44.0 (no result: Rtt109 HAT inh)
Clc1ccc(-c2c[nH]c3ccccc23)nn1	FGF22 binding 43.1
NS(=O)(=O)c1ccc(NC(=O)COC(=O)COc2ccc(Cl)cc2)cc1	FGF22 binding 43 (no result: Rtt109 HAT inh)
Cc1cccc(-c2cc(NC=O)c3ncc(-c4cccc(C(=O)N(C)C)c4)n3c2)c1	none (no result: Efflux pump inh, Rtt109 HAT inh)
C1CCN(C2CCN(c3nc4nonc4nc3N3CCSCC3)CC2)C1	FGF22 binding 43
C[C@H](CO)N1C[C@H](C)[C@@H](CN(C)C(=O)Nc2cccc(F)c2)Oc2cc(/C=C/c3ccccc3)ccc2S1(=O)=O	none (no result: Efflux pump inh, Rtt109 HAT inh, ASAP1 GAP inh, ARFGAP1 inhibitor)
CCCn1c(N)c(C(c2ccc(OC)cc2)N2CCN(c3ccccc3)CC2)c(=O)[nH]c1=O (configuration not stated)	none (no result: FGF22 binding)
CN(C)Cc1csc(NC(=O)Nc2cccc(C(F)(F)F)c2)n1	none (no result: Efflux pump inh, Rtt109 HAT inh)
COCC(=O)N1CCC(Oc2ccc(C(=O)N3CCN(C)C[C@@H]3C(C)C)cc2)CC1	none (no result: Efflux pump inh)
COc1ccc(CCNC(=O)[C@@]2(Sc3ccc(C)cc3)CC(=O)N(C(C)C)[C@@H]2c2ccc(CO)cc2I)cc1	FGF22 binding 1.3 (no result: Efflux pump inh, Rtt109 HAT inh, ASAP1 GAP inh, ARFGAP1 inhibitor)
c1ccc(C2CC(c3cccs3)Nc3nnnn32)cc1 (configuration not stated)	none
C/C(=N/NC(=O)c1ccncc1)C1=C(O)CC(C)(C)CC1=O	FGF22 binding 44
CCCNC(=S)N1CCN(c2nc(C)nc3sc4c(c23)CCCC4)CC1	FGF22 binding 43.0
CS(=O)(=O)N(C(=O)NC(=O)NC12CC3CC(CC(C3)C1)C2)C1CCCCC1	FGF22 binding 44
N#Cc1ncc(C(F)(F)F)cc1Sc1ccccc1N	none (no result: FGF22 binding)
O=C(/C=C/c1ccc(Cl)cc1)NCc1ccncc1	Rtt109 HAT inh 53 (no result: FGF22 binding)
COc1ccccc1CCc1nnc(CCC(=O)N(C)Cc2cccc3cnccc23)o1	FGF22 binding 43.9 (no result: Rtt109 HAT inh)
COc1cc(OC)c(S(=O)(=O)NC(C)C)cc1S(=O)(=O)NC(C)C	FGF22 binding 43.2
C=CCNc1nc(Nc2ccc([N+](=O)[O-])cc2)nc(OC)n1	none (no result: FGF22 binding)
COc1ccccc1NC(=O)C1CCCCN1S(=O)(=O)c1ccc(F)cc1 (configuration not stated)	none (no result: FGF22 binding)
Cc1ccc(C(=O)OCc2c(C)noc2C)cc1NC(=O)c1ccco1	FGF22 binding 43.7
Cc1cc(C)n(-c2ccc(C(=O)NCCCN3CCOCC3)cc2)n1	FGF22 binding 43.8
COCc1cc(C)nc(SCc2nc3ccccc3c(=O)[nH]2)c1C#N	FGF22 binding 43
COc1ccc(C(=O)Nc2ccc(C(=O)NCCc3ccccc3)cc2)cc1	FGF22 binding 44
Cc1cc(-c2nnc(SCC(=O)c3ccc4c(c3)OCCO4)o2)no1	FGF22 binding 44.4
O=C(Nc1cccc(O)c1)c1ccc([N+](=O)[O-])cc1Cl	FGF22 binding 43.2 (no result: Rtt109 HAT inh)
Cc1ccc(C(=O)NCCC2=CCCCC2)cc1S(=O)(=O)N1CCOCC1	none
COc1cccc(OC)c1C(=O)Nc1nc2cc3c(cc2s1)OCO3	none
Nc1nnc2cc(Cl)ccc2n1	FGF22 binding 44 (no result: Efflux pump inh)
CC12CCC3c4ccccc4CCC3(CO1)C2 (configuration not stated)	FGF22 binding 43.0 (no result: Efflux pump inh, Rtt109 HAT inh)

Compound activity: PubChem BioAssay, several laboratories
